Arr AP2 block = blocks beta-arrestin peptide binding to AP2 adaptin | hit rate 0.31% among 340,000 | FITC-arrestin peptide / GST-AP2 beads, flow cytometry; AP2 beta2 appendage carries R879A mutation | inhibition, % at 10 µM | AID 504490;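 active = inhibition above a set limit, near 3 SD of compounds lacking own fluorescence, cut at about 54% in these data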;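 also: plate controls were DMSO wells for no effect and 5 µM unlabelled arrestin peptide for full effect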
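test system = AP2 appendage R879A on GSH beads | buffer or medium = PBS plus Tween 20 (0.05%) and BSA (0.1%) | incubation = 12 min plus 1 h, RT | detection = bead flow cytometry, FITC channel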
CaV13 FRET inh = Disruptors of the CACNA1D IQ motif to Ca2+-dependent inactivation inhibitor domain association, primary screening, Förster resonance energy transfer in intact living …; inhibition, % at 12.3 µM; AID 743397; HEK cells, CFP/YFP FRET ICDI-IQ, plate reader, 10 min; percent FRET-ratio fall versus neutral wells; hit rate 0.098% among 340,000;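 active = mean replicate inhibition of at least 30% and at least 1% of replicates passing that level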;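 also: 0% = median of the neutral control wells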
FAS TE block = FAS thioesterase (human) inhibition | P49327 | recombinant FAS-TE, OMFH fluorogenic substrate, fluorescence endpoint | inhibition, % at 15 µM | hit rate 0.67% among 360,000 | AID 602261;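 active = compounds whose normalised, plate-corrected inhibition of enzyme fluorescence in the single-dose primary screen is 50% or more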;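 also: 0% = DMSO with enzyme and 100% = substrate without enzyme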
CendR NRP1 mod = NRP-1/CendR interaction modulation; hit rate 0.85% among 360,000; O14786; inhibition, % at 25 µM; FAM-RPARPAR peptide binding to NRP-1, fluorescence polarization;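 active = inhibition or corrected inhibition above about 18%, plus a signal ratio from 0.5 to 1.5, limit read from the data, passing the limit was not always enough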
ADAM17 inh = inhibitors of human ADAM17 | P78536 | inhibition, % at 6.95 µM | hit rate 0.83% among 370,000 | recombinant ADAM17, EDANS/DABCYL FRET peptide cleavage | AID 720648;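 active = inhibition above the mean of compounds lying between control limits plus 3 SD, set per campaign, cut at about 8.5% in these data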;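 also: 0% = DMSO-only wells as the low control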
Target sequence (P78536 215-824 limits assumed): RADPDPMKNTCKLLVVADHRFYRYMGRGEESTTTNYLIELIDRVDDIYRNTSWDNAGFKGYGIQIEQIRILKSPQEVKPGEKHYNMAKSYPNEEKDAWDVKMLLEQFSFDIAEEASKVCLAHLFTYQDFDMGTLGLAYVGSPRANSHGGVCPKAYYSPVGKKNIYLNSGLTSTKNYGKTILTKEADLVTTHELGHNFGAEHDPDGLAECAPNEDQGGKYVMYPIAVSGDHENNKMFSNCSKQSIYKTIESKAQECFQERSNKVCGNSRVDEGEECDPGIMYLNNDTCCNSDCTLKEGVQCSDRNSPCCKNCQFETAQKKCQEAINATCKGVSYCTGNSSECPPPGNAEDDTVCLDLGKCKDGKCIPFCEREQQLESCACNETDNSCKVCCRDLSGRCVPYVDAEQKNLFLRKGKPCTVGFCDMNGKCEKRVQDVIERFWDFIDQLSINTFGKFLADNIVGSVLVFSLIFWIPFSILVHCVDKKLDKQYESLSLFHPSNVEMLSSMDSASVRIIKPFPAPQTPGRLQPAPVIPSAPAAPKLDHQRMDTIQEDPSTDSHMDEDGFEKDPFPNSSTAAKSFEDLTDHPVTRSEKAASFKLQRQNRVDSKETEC
ADAM10 inh = inhibitors of human ADAM10 | inhibition, % at 7 µM | O14672 | hit rate 0.62% among 370,000 | recombinant ADAM10, EDANS/DABCYL FRET peptide cleavage, 3 h;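 active = inhibition above a per-campaign cutoff equal to the mean of compounds falling between control-based bounds plus 3 SD, cut at about 20% in these data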;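 also: 0% = DMSO wells while the 100% control is not disclosed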
ADAM10 ctr = counter-screen for ADAM17 exosite inhibitors: inhibitors of human ADAM10. shares compounds with ADAM17 inh. recombinant ADAM10, EDANS/DABCYL FRET peptide cleavage, 3 h. inhibition, % at 6.95 µM. hit rate 47% among 2,900. AID 743256;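 active = mean inhibition over the triplicate runs exceeds the activity threshold set in the earlier primary screen, cut at about 20% in these data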;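 also: 0% = DMSO wells and 100% = marimastat wells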
ADAM17 confirm = human ADAM17 inhibition, confirmation. inhibition, % at 6.95 µM. shares compounds with ADAM17 inh. recombinant ADAM17, EDANS/DABCYL QFRET peptide cleavage. hit rate 65% among 2,900. AID 743257;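 active = mean inhibition across replicates above the hit cutoff set in the primary screen, cut at about 8.5% in these data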;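 also: 0% = DMSO wells and 100% = marimastat wells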
* = called active by the depositor; nt = no result given. Sampled rows, rich in hits. Any-hit rate of the full collection: about 2.9%.

SMILES	Arr AP2 block	CaV13 FRET inh	FAS TE block	CendR NRP1 mod	ADAM17 inh	ADAM10 inh	ADAM10 ctr	ADAM17 confirm
Cc1ccc(CN(CC(=O)N/N=C/c2ccccc2[N+](=O)[O-])S(=O)(=O)c2ccc(C)cc2)cc1	7	0	23	15	9.1*	13	33*	14*
Cc1ccc(S(=O)(=O)N2CCCCC2CCNC(=O)C(=O)NCc2cccnc2)cc1 (centres undefined)	12	-5	0	0	-3	-1	nt	nt
CCNC(=S)N/N=C/c1cn(Cc2ccccc2F)c2ccccc12	3	-5	11	2	9.1*	12	18	20*
CCNC(=O)C/C(C)=N/NC(=O)C1CCCCC1	3	-5	-7	-8	8.9*	7	-3	0
COc1ccc(S(=O)(=O)N2C[C@H]3CON(C)[C@H]3C[C@H]2c2ccc(-c3cc4ccccc4o3)cc2)cc1	nt	-4	27	-16	3	4	nt	nt
COC(=O)C[C@@H]1C=C[C@@H](NC(=O)c2ccccc2F)[C@@H](CO)O1	nt	-6	nt	1	-4	-15	nt	nt
S=C(NCCc1ccc(Cl)cc1)Nc1ccc(Cl)cc1Cl	-18	-3	42	4	16*	29*	34*	19*
Cn1cnnc1SCC(=O)c1cccc([N+](=O)[O-])c1	8	-16	-1	-15	8.7*	10	2	3
NC(=O)c1ccc(NC(=O)CSc2nnc(-c3ccccc3)n2-c2ccccc2)cc1	nt	nt	nt	nt	-1	0	nt	nt
Cc1cc(C)c(S(=O)(=O)c2c(C)cccc2C)c(Cl)n1	23	-7	5	-2	1	3	nt	nt
Cc1ccc(C)c(NC(=O)CN(C)C(=O)c2ccc(COc3ccccc3)cc2)c1	nt	0	6	-8	11*	7	7	6
COc1cc(/C=N/Nc2nc(C)cc(C)n2)ccc1OC(=O)c1ccco1	4	-8	-2	-1	-3	-8	nt	nt
COc1ccc(-c2cc(C3CCN(c4ccc(C(C)=O)cc4[N+](=O)[O-])CC3)[nH]n2)cc1	-2	-6	22	6	13*	33*	32*	19*
CC(=O)Nc1cccc(NC(=O)c2cccc(S(=O)(=O)N3CCN(Cc4ccccc4)CC3)c2)c1	26	-3	2	-3	20*	19	15	12*
CC1(C(=O)NCc2ccc3c(c2)OCO3)CCN1C(=O)C1(c2ccc(Cl)cc2)CC1 (centres undefined)	nt	-5	3	-3	-3	1	nt	nt
COc1cc(OC)nc(Nc2nc(C(N)Cc3ccc(F)cc3)cs2)n1 (centres undefined)	nt	-7	-8	-3	-2	-2	nt	nt
O=C(Nc1ccccc1N1CCCC1)c1ccc(Cl)cc1Cl	12	5	14	1	-2	5	nt	nt
CCOC(=O)[C@]12CCCCC/C=C\1N(Cc1ccc(OC)cc1)C(=O)[C@H]2CC(=O)N1CCC(c2ccccc2)CC1	nt	nt	nt	nt	9.4*	11	11	7
Cc1ccc(S(=O)(=O)N2C[C@H]3C(=O)C[C@@H](c4ccccc4)N(S(=O)(=O)c4ccccc4C)[C@H]3C[C@H]2c2ccccc2)cc1	nt	-3	14	-18	11*	13	22*	9.9*
O=C(C1CCCN(S(=O)(=O)c2ccc(Br)s2)C1)N1CCN(Cc2ccccc2)CC1 (centres undefined)	nt	nt	nt	nt	1	-2	nt	nt
COc1cccc(-c2ccc3ncnc(NCc4ccc5c(c4)OCO5)c3c2)c1	25	4	14	1	11*	16	-4	2
Cc1nnsc1NC(=O)OCc1ccc(Cl)cc1Cl	3	-4	5	9	10*	12	6	1
COC(=O)[C@]12C[C@H](CC(=O)NCc3ccc(C)o3)C(=O)N(Cc3ccccc3)C1=C[C@H](COCc1ccccc1)O[C@@H]2C	nt	nt	nt	nt	-5	-5	nt	nt
O=C(NC1CCCCN(Cc2cccc(Cl)c2)C1=O)c1ccc(COc2ccccc2)cc1 (centres undefined)	nt	nt	nt	nt	10*	13	15	11*
Cc1ccc(C(C(=O)NC2CCCC2)N(Cc2cccs2)C(=O)CNC(=O)c2cccs2)o1 (centres undefined)	-1	-3	1	-2	9.2*	13	-5	2
SMILES	Arr AP2 block	CaV13 FRET inh	FAS TE block	CendR NRP1 mod	ADAM17 inh	ADAM10 inh	ADAM10 ctr	ADAM17 confirm
COc1ccc(C2(C)NC(=O)N(CC(=O)Nc3ccc4c(c3)OCO4)C2=O)cc1OC (centres undefined)	20	nt	-7	12	11*	12	13	9.0*
CCCCS(=O)(=O)N1CCCc2nc(C)c(C)cc21	nt	-6	nt	nt	-2	-6	nt	nt
CC(=O)c1cccc(NC(=O)CN(c2ccc(C)cc2)S(=O)(=O)c2cccc3nonc23)c1	30	nt	13	-14	12*	23*	25*	15*
CNC(=O)CSc1ncnc2c1cnn2-c1ccccc1	3	0	-7	11	-3	5	nt	nt
COC(=O)C1=C(C)N(C)C(=NCc2cccc(C(F)(F)F)c2)NC1c1cccc(F)c1 (centres undefined)	nt	-5	nt	nt	-5	-2	nt	nt
Fc1ccc2cc(C3=CCCCC3)ncc2c1	nt	-5	nt	nt	-3	-6	nt	nt
COc1ccc(C2CC(=O)C(c3ccc([N+](=O)[O-])cc3)=CN2Cc2ccccc2)cc1 (centres undefined)	nt	-12	nt	nt	1	-9	nt	nt
CCC1(C)CC(C#N)(C#N)C(=O)NC1=O (centres undefined)	nt	-11	-5	12	-5	-13	nt	nt
COc1ccccc1NS(=O)(=O)c1cc(NC(=O)c2sccc2C)ccc1N1CCOCC1	11	-4	30	-12	0	1	nt	nt
O=C(CN1CCN(c2cccc(C(F)(F)F)c2)CC1)Nc1cccc(C(F)(F)F)c1	-8	nt	27	19	8.8*	13	24*	12*
CC(C)=C[C@H]1C[C@H](C)[C@H]2CC[C@H](C)c3c(O)c(O[C@H]4OC[C@H](O)[C@@H](O)[C@@H]4O)c(C)c1c32	nt	nt	8	-3	1	-2	nt	nt
COc1ccc(CCN(Cc2ccccn2)C(=S)Nc2ccccc2Cl)cc1OC	21	-7	10	-7	8.7*	8	10	8

Source: PubChem BioAssay (several laboratories)
